Laboratory results from ChEMBL document CHEMBL4011642, “Potent, Selective, and Cell Active Protein Arginine Methyltransferase 5 (PRMT5) Inhibitor Developed by Structure-Based Virtual Screening and Hit Optimization” (J Med Chem, 2017).
Active and inactive are the calls of the source. The rule behind the calls is not given here.

Columns and labels:
PRMT5/MEP50 complex [1] = target: T1, PRMT5/MEP50 complex (Homo sapiens, UniProt O14744); test: Inhibition of recombinant human N-terminal FLAG-tagged PRMT5 (2 to end residues) /human N-terminal His-tagged MEP50 (2 to end residues) expressed in HEK293F cells using histone H4 as substrate preincubated for 15 mins followed by substrate/S-adenosyl methionine addition measured after 60 mins by alpha LISA assay; parameters: species or system HEK293
MV4-11 [2] = test: Cytotoxicity against human MV411 cells assessed as cell growth inhibition after 12 days by Cell Titer-Glo assay; details: MV4-11, 288 h
[3] = Cytotoxicity against human RCTEC assessed as cell growth inhibition after 8 days by Cell Titer-Glo assay; type: cell-based; details: 192 h
Summary of the method: (§1)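 Normal cells (HUVEC from ATCC; RCTEC) grown in RPMI1640 with 10% FBS and 1% penicillin/streptomycin, 5% CO2, 37 °C. Seeded at 0.5–1 × 10^5 cells/well; compound (0–100 μM) added after 6 h. Cells counted and replated with fresh medium and compound every 4 days over 8 days. Viability by CellTiter-Glo luminescence; concentration–response curves fitted at each time point.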

[4] = target: T2, PRMT5/MEP50 complex (Homo sapiens) (UniProt O14744+Q9BQA1); test: (§2) Competitive inhibition of recombinant human N-terminal FLAG-tagged PRMT5 (2 to end residues) /human N-terminal His-tagged MEP50 (2 to end residues) expressed in HEK293F cells using peptide substrate preincubated for 15 mins followed by substrate/[3H]-SAM addition measured after 60 mins under varying concentration of SAM; type: cell-based
Summary of the method: (§3)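 Mechanism study in modified Tris buffer. PRMT5/MEP50 preincubated 15 min at RT with serially diluted compound (1% DMSO final), then peptide added and reaction started with [3H]-SAM. For the SAM study, [3H]-SAM was set at 7 concentrations with fixed peptide. For the peptide study, peptide was set at 7 concentrations with fixed SAM. Run 60 min at RT, stopped with cold SAM, Flashplate capture, MicroBeta counting.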

JeKo-1 = test: Cytotoxicity against human JeKo1 cells assessed as cell growth inhibition after 12 days by Cell Titer-Glo assay; type: functional, cell-based; details: JeKo-1, 288 h
Summary of the method: (§4)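 Cancer lines grown in RPMI1640 with 10% FBS and 1% penicillin/streptomycin, 5% CO2, 37 °C. Seeded at 0.5–1 × 10^5 cells/well; compound (0–100 μM) added after 6 h. Counted and replated at equal numbers with fresh medium and compound every 4 days, up to 12 days. Viable cells by CellTiter-Glo luminescence; concentration–response curves fitted at each time point.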

[5] = target: T2, PRMT5/MEP50 complex (Homo sapiens); test: as §2, with “Non-competitive inhibition” for “Competitive inhibition”, “of peptide” for “of SAM”; type: cell-based; summary of the method: as §3
MV4-11 [6] = test: Cytotoxicity against human MV411 cells assessed as cell growth inhibition after 4 days by Cell Titer-Glo assay; type: functional, cell-based; details: MV4-11, 96 h; summary of the method: as §4
KOPN-8 = test: Cytotoxicity against human KOPN8 cells assessed as cell growth inhibition after 12 days by Cell Titer-Glo assay; details: KOPN-8, 288 h
HUVEC = test: Cytotoxicity against human HUVEC assessed as cell growth inhibition after 8 days by Cell Titer-Glo assay; type: cell-based; details: 192 h; summary of the method: as §1
Z-138 = test: Cytotoxicity against human Z138 cells assessed as cell growth inhibition after 12 days by Cell Titer-Glo assay; type: functional, cell-based; details: Z-138, 288 h; summary of the method: as §4
MV4-11 [7] = test: Cytotoxicity against human MV411 cells assessed as cell growth inhibition after 8 days by Cell Titer-Glo assay; type: functional, cell-based; details: MV4-11, 192 h; summary of the method: as §4
[8] = target: Protein arginine N-methyltransferase 5 (Homo sapiens) (UniProt O14744); test: Inhibition of PRMT5 in human MV411 cells assessed as downregulation of SmD3 after 6 days by Western blot analysis; type: cell-based
Summary of the method: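 MV4-11 cells treated with compound over a 0–20 μM titration for 6 days. Whole-cell lysates run on 4–12% SDS-PAGE, transferred to nitrocellulose, blocked in 5% milk. Probed overnight at 4 °C with anti-symmetric dimethylarginine (SDMA) and GAPDH antibodies, then HRP secondary. SmD3-colocalizing band assessed.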

PRMT5/MEP50 complex [9] = target: T1, PRMT5/MEP50 complex; test: Inhibition of recombinant human N-terminal FLAG-tagged PRMT5 (2 to end residues)/human N-terminal His-tagged MEP50 (2 to end residues) expressed in HEK293F cells using histone H4 as substrate in presence of [3H]-SAM after 60 mins by chemiluminescent assay; type: cell-based, HEK293; details: in the assay text read “radioactive methylation assay” for “chemiluminescent assay”
Summary of the method: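 PRMT5/MEP50 complex in modified Tris buffer with 3-fold diluted compound (1% DMSO final) preincubated 15 min at RT. Substrate added and reaction started with [3H]-SAM; 60 min at RT, stopped with cold SAM. Transferred to Flashplate, washed, counted on MicroBeta.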

[10] = target: T2, PRMT5/MEP50 complex (Homo sapiens); test: as §2, with “of peptide” for “of SAM”; type: cell-based; summary of the method: as §3
[11] = target: T2, PRMT5/MEP50 complex (Homo sapiens); test: as §2, with “Uncompetitive” for “Competitive”; type: cell-based; summary of the method: as §3

T1 sequence (O14744 whole entry): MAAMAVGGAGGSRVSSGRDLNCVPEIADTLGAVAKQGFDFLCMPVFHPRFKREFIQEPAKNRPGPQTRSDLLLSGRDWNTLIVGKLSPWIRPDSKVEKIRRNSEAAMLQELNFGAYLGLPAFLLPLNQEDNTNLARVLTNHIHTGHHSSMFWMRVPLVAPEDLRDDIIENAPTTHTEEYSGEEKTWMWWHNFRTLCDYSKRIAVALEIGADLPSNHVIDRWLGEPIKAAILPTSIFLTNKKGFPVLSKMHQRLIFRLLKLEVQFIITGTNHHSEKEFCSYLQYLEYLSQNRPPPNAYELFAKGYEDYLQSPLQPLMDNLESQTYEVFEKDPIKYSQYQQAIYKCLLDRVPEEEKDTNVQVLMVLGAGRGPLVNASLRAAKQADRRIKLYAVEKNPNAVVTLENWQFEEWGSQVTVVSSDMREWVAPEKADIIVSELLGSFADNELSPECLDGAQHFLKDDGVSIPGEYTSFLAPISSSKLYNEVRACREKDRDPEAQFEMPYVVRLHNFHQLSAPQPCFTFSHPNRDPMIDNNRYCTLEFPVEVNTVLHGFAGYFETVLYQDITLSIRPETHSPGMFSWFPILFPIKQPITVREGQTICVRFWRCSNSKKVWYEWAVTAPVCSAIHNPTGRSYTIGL
T1 sequence (Q9BQA1 whole entry, further chain): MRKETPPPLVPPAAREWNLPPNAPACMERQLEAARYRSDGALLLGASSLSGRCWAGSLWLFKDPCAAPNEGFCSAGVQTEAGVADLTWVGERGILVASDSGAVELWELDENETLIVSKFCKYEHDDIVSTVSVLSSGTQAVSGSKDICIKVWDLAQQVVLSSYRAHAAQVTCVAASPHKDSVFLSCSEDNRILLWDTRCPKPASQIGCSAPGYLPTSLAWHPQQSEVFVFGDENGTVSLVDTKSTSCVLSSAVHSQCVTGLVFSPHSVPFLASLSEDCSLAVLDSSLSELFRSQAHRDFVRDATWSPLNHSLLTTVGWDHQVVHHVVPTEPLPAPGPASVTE
Chain of Protein arginine N-methyltransferase 5 (Homo sapiens) (O14744 whole entry): as the sequence (O14744 whole entry) above

Which IC50 (PRMT5/MEP50 complex [1]) does the source give for `COC(=O)c1ccccc1NC(=O)CSc1nc2ccncc2[nH]1` here?
The IC50 was 87 µM.

With `CCCOc1ccc2[nH]c(SCC(=O)Nc3ccccc3C(=O)OC)nc2c1` as the compound, how does the IC50 (PRMT5/MEP50 complex [1]) read?
Its IC50 is 0.53 µM.

With `COC(=O)c1ccccc1NC(=O)CSc1nc2c(Cl)cccc2[nH]1` as the compound, how does the IC50 (PRMT5/MEP50 complex [1]) read?
Its IC50 is > 100 µM.

For `COC(=O)c1ccccc1NC(=O)CSc1nc2cc(OC)ccc2[nH]1`, which EC50 (MV4-11 [2]) is on record?
Its EC50 is 6.53 µM.

What about the Activity [3] of the same compound?
The Activity was “Non-Toxic”.

And the inhibition [4]?
The inhibition was “Active”.

What about the EC50 (JeKo-1) of the same compound?
Its EC50 is 15 to 70 µM.

What about the inhibition [5] of the same compound?
Its inhibition is “Active”.

And the EC50 (MV4-11 [6])?
Its EC50 is 80.7 µM.

What about the EC50 (KOPN-8) of the same compound?
The EC50 was 15 to 70 µM.

And the Activity (HUVEC)?
The Activity was “Non-Toxic”.

And the EC50 (Z-138)?
Its EC50 is 15 to 70 µM.

What about the EC50 (MV4-11 [7]) of the same compound?
The EC50 was 25.7 µM.

What about the inhibition [8] of the same compound?
Its inhibition is “Dose-dependent effect”.

With `CNc1ccc2[nH]c(SCC(=O)Nc3ccccc3C(=O)OC)nc2c1` as the compound, how does the IC50 (PRMT5/MEP50 complex [1]) read?
The IC50 was 1.6 µM.

With `COC(=O)c1ccccc1NC(=O)CSc1nc2c(OC)cccc2[nH]1` as the compound, how does the IC50 (PRMT5/MEP50 complex [1]) read?
The IC50 was > 100 µM.

Which IC50 (PRMT5/MEP50 complex [1]) does the source give for `COC(=O)c1ccccc1NC(=O)CSc1nc2cc(N)ccc2[nH]1` here?
The IC50 was 40 µM.

Which IC50 (PRMT5/MEP50 complex [1]) does the source give for `COc1ccc2[nH]c(SCC(=O)Nc3ccccc3)nc2c1` here?
Its IC50 is 33 µM.

Which IC50 (PRMT5/MEP50 complex [1]) does the source give for `COC(=O)c1ccccc1NC(=O)CSc1nc2c(C)cccc2[nH]1` here?
Its IC50 is > 100 µM.

With `COC(=O)c1ccccc1NC(=O)CSc1nc2cc(Cl)ccc2[nH]1` as the compound, how does the IC50 (PRMT5/MEP50 complex [1]) read?
The IC50 was 0.5 µM.

For `COC(=O)c1ccncc1NC(=O)CSc1nc2cc(OC)ccc2[nH]1`, which IC50 (PRMT5/MEP50 complex [1]) is on record?
Its IC50 is 2.4 µM.

For `COC(=O)c1ccccc1NC(=O)CSc1nc2ccccc2[nH]1`, which IC50 (PRMT5/MEP50 complex [9]) is on record?
Its IC50 is 24 µM.

And the IC50 (PRMT5/MEP50 complex [1])?
Its IC50 is 8.1 µM.

Which IC50 (PRMT5/MEP50 complex [1]) does the source give for `CCOC(=O)c1ccccc1NC(=O)CSc1nc2cc(OC)ccc2[nH]1` here?
Its IC50 is 1.9 µM.

With `COc1ccc2[nH]c(SCC(=O)Nc3ccccc3C(=O)O)nc2c1` as the compound, how does the IC50 (PRMT5/MEP50 complex [1]) read?
Its IC50 is > 100 µM.

With `OCCNCc1c(OCc2ccccc2F)ccc2ccccc12` as the compound, how does the IC50 (PRMT5/MEP50 complex [9]) read?
Its IC50 is 172 µM.

What about the IC50 (PRMT5/MEP50 complex [1]) of the same compound?
Its IC50 is 18 µM.

With `COc1ccc2[nH]c(SCC(=O)Nc3ccccc3C(=O)N(C)C)nc2c1` as the compound, how does the IC50 (PRMT5/MEP50 complex [1]) read?
Its IC50 is > 200 µM.

With `COC(=O)c1ccccc1NC(=O)CSc1nc2cc(O)ccc2[nH]1` as the compound, how does the IC50 (PRMT5/MEP50 complex [1]) read?
The IC50 was > 100 µM.

For `COC(=O)c1ccccc1NC(=O)CSc1nc2cc(OC(C)C)ccc2[nH]1`, which IC50 (PRMT5/MEP50 complex [1]) is on record?
Its IC50 is 2.8 µM.

Which IC50 (PRMT5/MEP50 complex [1]) does the source give for `Clc1ccc(CNCC2CCNCC2)cc1Cl` here?
The IC50 was 27 µM.

Which IC50 (PRMT5/MEP50 complex [1]) does the source give for `COC(=O)c1ccccc1NC(=O)CSc1nc2cc(F)ccc2[nH]1` here?
The IC50 was 3.3 µM.

With `COc1ccc2[nH]c(SCC(=O)Nc3ccccc3OC)nc2c1` as the compound, how does the IC50 (PRMT5/MEP50 complex [1]) read?
The IC50 was 19 µM.

Which IC50 (PRMT5/MEP50 complex [1]) does the source give for `COC(=O)c1ccccc1NC(=O)CSc1nc2cc(C)ccc2[nH]1` here?
Its IC50 is 1.4 µM.

Which IC50 (PRMT5/MEP50 complex [1]) does the source give for `COc1ccc2[nH]c(SCC(=O)Nc3ccccc3N(C)C)nc2c1` here?
The IC50 was 25 µM.

With `CNC(=O)c1ccccc1NC(=O)CSc1nc2cc(OC)ccc2[nH]1` as the compound, how does the IC50 (PRMT5/MEP50 complex [1]) read?
Its IC50 is > 200 µM.

With `COc1ccc2[nH]c(SCC(=O)Nc3ccccc3Cl)nc2c1` as the compound, how does the IC50 (PRMT5/MEP50 complex [1]) read?
Its IC50 is 47 µM.

For `CCOc1ccc2[nH]c(SCC(=O)Nc3ccccc3C(=O)OC)nc2c1`, which IC50 (PRMT5/MEP50 complex [1]) is on record?
Its IC50 is 0.35 µM.

For `COC(=O)c1ccccc1NC(=O)CSc1nc2nc(OC)ccc2[nH]1`, which IC50 (PRMT5/MEP50 complex [1]) is on record?
Its IC50 is 8.4 µM.

With `COc1ccc(C(=O)NC2C=NCS2)c(OC)c1` (stereo not drawn) as the compound, how does the IC50 (PRMT5/MEP50 complex [1]) read?
The IC50 was 27 µM.

Which results are given for `Cc1ccc(OCc2nnc3sc(-c4cccnc4)nn23)cc1`?
IC50 (PRMT5/MEP50 complex [9]): > 200 µM; IC50 (PRMT5/MEP50 complex [1]): 26 µM

Which IC50 (PRMT5/MEP50 complex [1]) does the source give for `COC(=O)c1ccccc1NC(=O)CSc1nc2cc(N(C)C)ccc2[nH]1` here?
The IC50 was 0.33 µM.

With `COC(=O)c1ccccc1NC(=O)CSc1nc2cc(Br)ccc2[nH]1` as the compound, how does the IC50 (PRMT5/MEP50 complex [1]) read?
The IC50 was 0.34 µM.

With `O=C(/C=C/c1ccc(-c2ccccc2[N+](=O)[O-])o1)c1ccccc1` as the compound, how does the IC50 (PRMT5/MEP50 complex [9]) read?
Its IC50 is 169 µM.

What about the IC50 (PRMT5/MEP50 complex [1]) of the same compound?
Its IC50 is 23 µM.

With `O=C(NC[C@H](O)CN1CCc2ccccc2C1)c1cc(NC2COC2)ncn1` as the compound, how does the inhibition [10] read?
Its inhibition is “Active”.

What about the inhibition [11] of the same compound?
Its inhibition is “Active”.

Which IC50 (PRMT5/MEP50 complex [1]) does the source give for `COc1ccc2[nH]c(SCC(=O)Nc3ccccc3C(C)=O)nc2c1` here?
Its IC50 is 2.9 µM.

For `COC(=O)c1cccc(NC(=O)CSc2nc3cc(OC)ccc3[nH]2)c1`, which IC50 (PRMT5/MEP50 complex [1]) is on record?
The IC50 was 52 µM.

With `COc1ccc2[nH]c(SCC(=O)Nc3ccccc3C)nc2c1` as the compound, how does the IC50 (PRMT5/MEP50 complex [1]) read?
The IC50 was > 200 µM.

With `COC(=O)c1ccc(NC(=O)CSc2nc3cc(OC)ccc3[nH]2)cc1` as the compound, how does the IC50 (PRMT5/MEP50 complex [1]) read?
The IC50 was > 100 µM.

With `COC(=O)c1ccccc1NC(=O)CSc1nc2cc([N+](=O)[O-])ccc2[nH]1` as the compound, how does the IC50 (PRMT5/MEP50 complex [1]) read?
Its IC50 is 0.83 µM.
